We go through 55 molecules from ChEMBL document CHEMBL1152292, “Biarylpyrazolyl oxadiazole as potent, selective, orally bioavailable cannabinoid-1 receptor antagonists for the treatment of obesity” (J Med Chem, 2008).

Assay [1] can be described thus: Selectivity ratio of IC50 for human CB2 receptor to IC50 for Sprague-Dawley rat CB1 receptor. The essentials:
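Ratio of CB2 IC50 to CB1 IC50. Both come from radioligand competition on membranes incubated 1 h at 30 °C in TME/0.5% BSA: rat cerebellar membranes for CB1, human CB2-transfected CHO K-1 membranes for CB2. IC50 by nonlinear regression from three independent triplicate experiments.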

Another assay addresses Cannabinoid receptor 2 (Homo sapiens, UniProt P34972). Put plainly: Displacement of [3H]WIN-55212-2 from human CB2 receptor expressed in CHOK1 cells by liquid scintillation spectrometry. In kind it is cell-based, CHO-K1. The essentials:
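Membranes from CHO K-1 cells transfected with human CB2, prepared as for cerebellum. About 10 µg membrane incubated with radioligand and varied test concentrations in TME buffer plus 0.5% fatty-acid-free BSA, 1 h at 30 °C. Filtered through PEI-soaked GF/B filters. Nonspecific binding defined with 1 µM WIN55,212-2. IC50 by nonlinear regression, triplicates, three independent experiments.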
For orientation: In a radioligand displacement assay an active substance lowers the binding of a labelled ligand.

A further assay concerns the target Cannabinoid receptor 1 (Rattus norvegicus, UniProt P20272). Put plainly: Displacement of [3H]CP-55940 from CB1 receptor in Sprague-Dawley rat cerebellum by liquid scintillation spectrometry. The essentials: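 Cerebella from male rats (200-300 g) homogenized in TME buffer (50 mM Tris-HCl, 1 mM EDTA, 3 mM MgCl2, pH 7.4), centrifuged 48000g 30 min at 4 °C. About 10 µg membrane incubated with radioligand and varied test concentrations in TME plus 0.5% fatty-acid-free BSA, 1 h at 30 °C. Filtered through PEI-soaked GF/B filters. […] IC50 by nonlinear regression, triplicates, three independent experiments.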

Chain of Cannabinoid receptor 2 (P34972 whole entry): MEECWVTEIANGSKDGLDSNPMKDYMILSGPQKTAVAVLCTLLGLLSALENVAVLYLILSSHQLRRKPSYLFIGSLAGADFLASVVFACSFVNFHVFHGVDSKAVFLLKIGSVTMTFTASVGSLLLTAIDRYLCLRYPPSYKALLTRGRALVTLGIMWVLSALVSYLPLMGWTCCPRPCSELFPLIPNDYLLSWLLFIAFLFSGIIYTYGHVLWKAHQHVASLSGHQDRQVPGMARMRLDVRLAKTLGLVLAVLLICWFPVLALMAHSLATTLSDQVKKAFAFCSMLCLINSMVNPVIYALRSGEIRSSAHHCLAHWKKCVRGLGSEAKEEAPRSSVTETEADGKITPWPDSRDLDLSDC
Chain of Cannabinoid receptor 1 (P20272 whole entry): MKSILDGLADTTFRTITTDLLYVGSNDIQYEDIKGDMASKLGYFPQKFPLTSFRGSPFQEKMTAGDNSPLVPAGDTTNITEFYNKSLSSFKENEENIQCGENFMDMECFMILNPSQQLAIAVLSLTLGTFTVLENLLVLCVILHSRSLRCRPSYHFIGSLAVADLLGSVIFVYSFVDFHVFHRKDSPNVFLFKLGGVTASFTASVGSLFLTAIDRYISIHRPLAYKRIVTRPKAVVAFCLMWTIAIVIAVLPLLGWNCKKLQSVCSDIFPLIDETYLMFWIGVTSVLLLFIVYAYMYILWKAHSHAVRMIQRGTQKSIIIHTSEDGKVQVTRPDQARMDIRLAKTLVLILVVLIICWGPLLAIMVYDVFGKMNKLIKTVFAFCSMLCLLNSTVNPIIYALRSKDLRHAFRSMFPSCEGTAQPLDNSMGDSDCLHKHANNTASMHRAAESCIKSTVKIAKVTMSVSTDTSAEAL

For `CC(C)(C)c1nnc(-c2nn(-c3ccc(Cl)cc3Cl)c(-c3ccc(Cl)cc3)c2Cn2cccn2)o1`, the Ratio IC50 in assay [1] is 48. This molecule also had an IC50 on Cannabinoid receptor 2 of 979 nM.
Take `CC(=O)SCc1c(-c2nnc(C(C)(C)C)o2)nn(-c2ccc(Cl)cc2Cl)c1-c1ccc(Cl)cc1`: the Ratio IC50 in assay [1] is 71. On Cannabinoid receptor 2, this molecule came in with an IC50 of 1480 nM.
Regarding `Cc1c(-c2nnc(C3CCCCC3)o2)nn(-c2ccc(Cl)cc2Cl)c1-c1ccc(Cl)cc1`, on Cannabinoid receptor 1, the IC50 turned out to be 12 nM.
Take `CC(C)(C)c1nnc(-c2nn(-c3ccc(Cl)cc3Cl)c(-c3ccc(Cl)cc3)c2COc2ccccn2)o1`: in assay [1], the Ratio IC50 is 84. Also, the IC50 at Cannabinoid receptor 2 was 2040 nM.
As to `Cc1c(-c2nnc(C(C)(C)c3ccc(Cl)cc3)o2)nn(-c2ccc(Cl)cc2Cl)c1-c1ccc(Cl)cc1`, the IC50 at Cannabinoid receptor 1 was 4.78 nM.
For the molecule `Cc1ccc(C2(c3nnc(-c4nn(-c5ccc(Cl)cc5Cl)c(-c5ccc(Cl)cc5)c4Cn4cncn4)o3)CC2)cc1`, the IC50 came to 1.09 nM on Cannabinoid receptor 1 and 1240 nM on Cannabinoid receptor 2. In assay [1], the Ratio IC50 turned out to be 1140.
With `CCC(C)(C)c1nnc(-c2nn(-c3ccc(Cl)cc3Cl)c(-c3ccc(Cl)cc3)c2C)o1`, the half-inhibitory concentration (IC50) on Cannabinoid receptor 1 amounted to 10.4 nM.
Same read-out and setting: under `Cc1c(-c2nnc(C3CCCCCC3)o2)nn(-c2ccc(Cl)cc2Cl)c1-c1ccc(Cl)cc1` stands 26.5 nM; under `Cc1c(-c2nnc(Cc3ccccn3)o2)nn(-c2ccc(Cl)cc2Cl)c1-c1ccc(Cl)cc1`, 51.9 nM.
As to `CC(=O)OCc1c(-c2nnc(C(C)(C)C)o2)nn(-c2ccc(Cl)cc2Cl)c1-c1ccc(Cl)cc1`, in assay [1], the Ratio IC50 is 58. At Cannabinoid receptor 2, the half-maximal inhibitory concentration (IC50) amounted to 1300 nM.
On to `Cc1c(-c2nnc(C(C)c3ccccc3)o2)nn(-c2ccc(Cl)cc2Cl)c1-c1ccc(Cl)cc1` (stereo not drawn), for which, on Cannabinoid receptor 1, the IC50 came out at 10.9 nM.
Still for that read-out and setting: under `Cc1c(-c2nnc(C(C)(C)c3ccccc3)o2)nn(-c2ccc(Cl)cc2Cl)c1-c1ccc(Cl)cc1` stands 8.42 nM.
On to `Cc1ccc(C2(c3nnc(-c4nn(-c5ccc(Cl)cc5Cl)c(-c5ccc(Br)cc5)c4Cn4cncn4)o3)CC2)cc1`, for which the IC50 at Cannabinoid receptor 1 is 1.34 nM; at Cannabinoid receptor 2, 579 nM. Further, the Ratio IC50 in assay [1] worked out at 432.
In the case of `CC1(c2nnc(-c3nn(-c4ccc(Cl)cc4Cl)c(-c4ccc(Cl)cc4)c3Cn3cncn3)o2)CC1`, the figures for the IC50 at Cannabinoid receptor 1 and at Cannabinoid receptor 2 were 1.98 nM and 954 nM, respectively. Further, in assay [1], the Ratio IC50 stood at 482.
As for `CC(C)(C)c1nnc(-c2nn(-c3ccc(Cl)cc3Cl)c(-c3ccc(Br)cc3)c2Cn2cncn2)o1`, the Ratio IC50 in assay [1] amounted to 187. The IC50 at Cannabinoid receptor 2 amounted to 513 nM.
At Cannabinoid receptor 1, `CC(C)(C)c1nnc(-c2nn(-c3ccc(Cl)cc3Cl)c(-c3ccc(Cl)cc3)c2C(=O)O)o1` displayed an IC50 above 10000 nM.
For the molecule `CC(C)(C)c1nnc(-c2nn(-c3ccc(Cl)cc3Cl)c(-c3ccc(Cl)cc3)c2Cn2ccnn2)o1`, the Ratio IC50 in assay [1] came to 88. The IC50 at Cannabinoid receptor 2 stood at 1120 nM.
In turn, `CCCCc1nnc(-c2nn(-c3ccc(Cl)cc3Cl)c(-c3ccc(Cl)cc3)c2C)o1` gave an IC50 at Cannabinoid receptor 1 of 35 nM.
On to `CC(F)c1c(-c2nnc(C(C)(C)C)o2)nn(-c2ccc(Cl)cc2Cl)c1-c1ccc(Cl)cc1` (stereo not drawn), for which the Ratio IC50 in assay [1] was 66. For the same molecule, at Cannabinoid receptor 2, the IC50 amounted to 924 nM.
Take `COCc1c(-c2nnc(C(C)(C)C)o2)nn(-c2ccc(Cl)cc2Cl)c1-c1ccc(Cl)cc1`: the Ratio IC50 in assay [1] came out at 24. The same molecule came in with an IC50 on Cannabinoid receptor 2 of 375 nM.
Take `CC1(c2nnc(-c3nn(-c4ccc(Cl)cc4Cl)c(-c4ccc(Br)cc4)c3Cn3cncn3)o2)CC1`: the IC50 on Cannabinoid receptor 1 came to 2.81 nM; on Cannabinoid receptor 2, 407 nM. For the same molecule, in assay [1], the Ratio IC50 was determined as 145.
In the same order, the values of `Clc1ccc(C2(c3nnc(-c4nn(-c5ccc(Cl)cc5Cl)c(-c5ccc(Br)cc5)c4Cn4cncn4)o3)CC2)cc1` are 0.57 nM, 1050 nM and 1840.
At Cannabinoid receptor 1, `Cc1c(-c2nnc(Cc3ccccc3)o2)nn(-c2ccc(Cl)cc2Cl)c1-c1ccc(Cl)cc1` showed an IC50 of 19.2 nM.
The molecule `Cc1c(-c2nnc(-c3ccccc3)o2)nn(-c2ccc(Cl)cc2Cl)c1-c1ccc(Cl)cc1` gave an IC50 at Cannabinoid receptor 1 of 281 nM.
The molecule `CCC(C)c1nnc(-c2nn(-c3ccc(Cl)cc3Cl)c(-c3ccc(Cl)cc3)c2C)o1` (stereo not drawn) returned an IC50 at Cannabinoid receptor 1 of 10.4 nM.
On the same count and under the same terms, under `CCCCC(C)(C)c1nnc(-c2nn(-c3ccc(Cl)cc3Cl)c(-c3ccc(Cl)cc3)c2C)o1` stands 14.7 nM.
On Cannabinoid receptor 1, `Cc1c(-c2nnc(C(C)C)o2)nn(-c2ccc(Cl)cc2Cl)c1-c1ccc(Cl)cc1` yielded an IC50 of 25 nM.
`CC(C)(C)c1nnc(-c2nn(-c3ccc(Cl)cc3Cl)c(-c3ccc(Cl)cc3)c2CO)o1`: the IC50 stood at 14.6 nM at Cannabinoid receptor 1 and 1810 nM on Cannabinoid receptor 2. In assay [1], the Ratio IC50 was determined as 124.
Regarding `CCC(CC)c1nnc(-c2nn(-c3ccc(Cl)cc3Cl)c(-c3ccc(Cl)cc3)c2C)o1`, at Cannabinoid receptor 1, the IC50 is 31.7 nM.
As to `CC(C)(C)c1nnc(-c2nn(-c3ccc(Cl)cc3Cl)c(-c3ccc(Cl)cc3)c2Cn2cnnn2)o1`, the Ratio IC50 in assay [1] turned out to be 96. At Cannabinoid receptor 2, this molecule showed an IC50 of 736 nM.
For `CCCCC(C)c1nnc(-c2nn(-c3ccc(Cl)cc3Cl)c(-c3ccc(Cl)cc3)c2C)o1` (stereo not drawn), at Cannabinoid receptor 1, the IC50 turned out to be 15.1 nM.
As to `C[C@H](NC(=O)C(C)(C)Oc1ccc(C(F)(F)F)cn1)[C@@H](Cc1ccc(Cl)cc1)c1cccc(C#N)c1` [TARANABANT], the IC50 at Cannabinoid receptor 1 turned out to be 0.86 nM.
As for `C=Cc1c(-c2nnc(C(C)(C)C)o2)nn(-c2ccc(Cl)cc2Cl)c1-c1ccc(Cl)cc1`, the Ratio IC50 in assay [1] turned out to be 62. This molecule showed an IC50 at Cannabinoid receptor 2 of 1050 nM.
The matching figures for `COC(=O)NCc1c(-c2nnc(C(C)(C)C)o2)nn(-c2ccc(Cl)cc2Cl)c1-c1ccc(Cl)cc1`: 107 and 1670 nM.
`Cc1c(-c2nnc(C(C)(C)C)o2)nn(-c2ccc(Cl)cc2Cl)c1-c1ccc(Cl)cc1`: the IC50 on Cannabinoid receptor 1 was found to be 7.59 nM; at Cannabinoid receptor 2, 1410 nM. In assay [1], the Ratio IC50 came out at 186.
Molecule `Cc1c(-c2nnc(C3CCC3)o2)nn(-c2ccc(Cl)cc2Cl)c1-c1ccc(Cl)cc1` showed an IC50 on Cannabinoid receptor 1 of 13.1 nM.
On to `CC(C)(C)c1nnc(-c2nn(-c3ccc(Cl)cc3Cl)c(-c3ccc(Cl)cc3)c2COc2ccccc2)o1`, for which, in assay [1], the Ratio IC50 came out at 204. This molecule yielded an IC50 on Cannabinoid receptor 2 of 5910 nM.
With `CC(C)(C)c1nnc(-c2nn(-c3ccc(Cl)cc3Cl)c(-c3ccc(Cl)cc3)c2Cn2cncn2)o1`, the Ratio IC50 in assay [1] was determined as 341. The IC50 on Cannabinoid receptor 2 was 804 nM.
The matching figures for `CC(C)(C)c1nnc(-c2nn(-c3ccc(Cl)cc3Cl)c(-c3ccc(Cl)cc3)c2C(C)(C)O)o1`: 74 and 1670 nM.
Consider `CC(C)c1c(-c2nnc(C(C)(C)C)o2)nn(-c2ccc(Cl)cc2Cl)c1-c1ccc(Cl)cc1`, for which the IC50 at Cannabinoid receptor 1 worked out at 18 nM; at Cannabinoid receptor 2, 2820 nM. For the same molecule, in assay [1], the Ratio IC50 is 157.
Take `CC(C)(C)c1nnc(-c2nn(-c3ccc(Cl)cc3Cl)c(-c3ccc(Cl)cc3)c2CC#N)o1`: the Ratio IC50 in assay [1] was determined as 88. The IC50 on Cannabinoid receptor 2 turned out to be 539 nM.
The matching figures for `CC(C)(C)c1nnc(-c2nn(-c3ccc(Cl)cc3Cl)c(-c3ccc(Cl)cc3)c2Cn2ccnc2)o1`: 20 and 376 nM.
For `CCCCCc1nnc(-c2nn(-c3ccc(Cl)cc3Cl)c(-c3ccc(Cl)cc3)c2C)o1`, at Cannabinoid receptor 1, the IC50 is 71.8 nM.
`Clc1ccc(-c2c(Cn3cncn3)c(-c3nnc(C4(c5ccc(Cl)cc5)CC4)o3)nn2-c2ccc(Cl)cc2Cl)cc1`: the Ratio IC50 in assay [1] was 670. At Cannabinoid receptor 2, this molecule showed a half-maximal inhibitory concentration (IC50) of 1480 nM.
As for `CC(C)(C)c1nnc(-c2nn(-c3ccc(Cl)cc3Cl)c(-c3ccc(Cl)cc3)c2C2CC2)o1`, the IC50 was found to be 30.3 nM at Cannabinoid receptor 1 and 3320 nM at Cannabinoid receptor 2. Moreover, the Ratio IC50 in assay [1] is 110.
Turning to `C=C(C)c1c(-c2nnc(C(C)(C)C)o2)nn(-c2ccc(Cl)cc2Cl)c1-c1ccc(Cl)cc1`, the Ratio IC50 in assay [1] came out at 358. The molecule also showed an IC50 on Cannabinoid receptor 2 of 1730 nM.
For the molecule `CCc1c(-c2nnc(C(C)(C)C)o2)nn(-c2ccc(Cl)cc2Cl)c1-c1ccc(Cl)cc1`, the IC50 at Cannabinoid receptor 1 came out at 6.57 nM; at Cannabinoid receptor 2, 2330 nM. Further, in assay [1], the Ratio IC50 was 355.
`CC(O)c1c(-c2nnc(C(C)(C)C)o2)nn(-c2ccc(Cl)cc2Cl)c1-c1ccc(Cl)cc1` (stereo not drawn): the Ratio IC50 in assay [1] amounted to 187. At Cannabinoid receptor 2, this molecule had an IC50 of 1890 nM.
As for `CC(C)(C)c1nnc(-c2nn(-c3ccc(Cl)cc3Cl)c(-c3ccc(Cl)cc3)c2CF)o1`, the Ratio IC50 in assay [1] turned out to be 76. The half-inhibitory concentration (IC50) at Cannabinoid receptor 2 worked out at 1120 nM.
In the case of `CC(C)(C)c1nnc(-c2nn(-c3ccc(Cl)cc3Cl)c(-c3ccc(Cl)cc3)c2Cn2ncnn2)o1`, the IC50 on Cannabinoid receptor 1 worked out at 3.37 nM; on Cannabinoid receptor 2, 680 nM. Besides, the Ratio IC50 in assay [1] is 202.
As for `COC(=O)NC(C)c1c(-c2nnc(C(C)(C)C)o2)nn(-c2ccc(Cl)cc2Cl)c1-c1ccc(Cl)cc1` (stereo not drawn), the IC50 at Cannabinoid receptor 1 was 9 nM; at Cannabinoid receptor 2, above 10000 nM. For the same molecule, in assay [1], the Ratio IC50 was above 1110.
`CCCc1nnc(-c2nn(-c3ccc(Cl)cc3Cl)c(-c3ccc(Cl)cc3)c2C)o1`: the IC50 on Cannabinoid receptor 1 turned out to be 160 nM.
On Cannabinoid receptor 2, `Clc1ccc(-c2c(Cn3cncn3)c(-c3nnc(C4(c5ccccc5)CC4)o3)nn2-c2ccc(Cl)cc2Cl)cc1` came in with an IC50 of 1130 nM.
In the case of `CCCc1c(-c2nnc(C(C)(C)C)o2)nn(-c2ccc(Cl)cc2Cl)c1-c1ccc(Cl)cc1`, the 50% inhibitory concentration (IC50) was 33.5 nM on Cannabinoid receptor 1 and above 10000 nM at Cannabinoid receptor 2. Moreover, the Ratio IC50 in assay [1] was above 299.
For `Clc1ccc(-n2nc(-c3nnc(C4(c5ccccc5)CC4)o3)c(Cn3cncn3)c2-c2ccc(Br)cc2)c(Cl)c1`, the IC50 came out at 0.96 nM at Cannabinoid receptor 1 and 242 nM on Cannabinoid receptor 2. Moreover, in assay [1], the Ratio IC50 is 252.

In general, IC50 refers to the concentration needed to halve the response being measured.
